The record followed here is ChEMBL document CHEMBL1142707, “Bisaryloxime ethers as potent inhibitors of transthyretin amyloid fibril formation” (J Med Chem, 2005).

In assay [1] the target is Transthyretin (Homo sapiens) (UniProt P02766). As to the kind of experiment: Percentage of WT-TTR (3.6 uM) amyloid fibril formation at pH 4.4 upon incubation with the compound (7.2 uM); compound is unstable. A digest of the protocol: (§1)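 WT-TTR (7.2 µM, 0.4 mg/mL) in 10 mM phosphate pH 7.2, 100 mM KCl, 1 mM EDTA was preincubated 30 min at 37 °C with inhibitor added from a 1.44 mM DMSO stock. An equal volume of 200 mM acetate pH 4.2 brought the sample to pH 4.4 (3.6 µM TTR, 7.2 µM compound final). Left 72 h at 37 °C, vortexed, turbidity read at 350 and 400 or 500 nm. Run in duplicate or triplicate.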

Assay [2] shares this target. As to the kind of experiment: Binding stoichiometry to TTR in human blood plasma determined by antibody capture/HPLC method. Type of assay: cell-free. In a few lines: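 Human blood plasma spiked to 10.8 µM test compound from a 2.16 mM DMSO stock and incubated 24 h at 37 °C. Plasma was precleared with plain Sepharose for 1 h at 4 °C, then split into three aliquots for anti-TTR antibody-resin capture (20 min, 4 °C) in 10 mM Tris pH 8.0, 140 mM NaCl. Resin washed, eluted with 100 mM triethylamine pH 11.5, eluate analysed by HPLC for compound:TTR stoichiometry.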

Assay [3] has the same target. As to the kind of experiment: Percentage compound remaining at the conclusion of the acid-mediated fibril formation assay (72 h), assay conditions compound (7.2 uM), WT-TTR (3.6 uM, pH 4.4, 37C). A digest of the protocol:
(§2)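 Compound at 7.2 µM was incubated in the dark with or without 3.6 µM WT-TTR under acid fibril conditions (pH 4.4, 37 °C, 72 h). Analytical RP-HPLC peak area of the compound at the end was compared with the area at the start. Measurement error stated as 4%.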

For assay [4] the target is unchanged. As to the kind of experiment: Percentage of WT-TTR (3.6 uM) amyloid fibril formation at pH 4.4 upon incubation with the compound (7.2 uM). A digest of the protocol: as §1
Assay [5] shares this target. As to the kind of experiment: Percentage compound remaining at the conclusion of the acid-mediated fibril formation assay (72 h) in absence of TTR, assay conditions, compound (7.2 uM), pH 4.4, 37C. In a few lines:
as §2

For assay [6] the target is unchanged. Put plainly: Percentage compound remaining at the conclusion of the acid-mediated fibril formation assay (72 h), assay conditions compound (7.2 uM), WT-TTR (3.6 uM, pH 7.2, 37C). In a few lines:
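Compound at 7.2 µM was incubated in the dark with 3.6 µM WT-TTR at 37 °C for 72 h, with the buffer held at pH 7.2. Analytical RP-HPLC peak area of the compound at the end was compared with the area at the start.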

On to `O=C(O)c1ccccc1/C=N/Oc1ccccc1C(=O)O`, for which the Formation entry in assay [1] is given as “Unstable”.
The compound `O=C(O)c1ccc(O/N=C/c2cc(Br)c(O)c(Br)c2)cc1` gave a Binding stoichiometry in assay [2] of under 0.5. In addition, the Activity in assay [3] came to 81%; in assay [5] it was 88%. In assay [4], the Formation is 0%.
For `O=C(O)c1ccccc1O/N=C/c1cc(Cl)cc(Cl)c1`, in that order: under 0.5, 74%, 4% and 1%.
In turn, `Oc1c(Br)cc(/C=N/Oc2ccccc2)cc1Br` returned a Binding stoichiometry in assay [2] of 1.02. For the same compound, the Activity in assay [3] stood at 76%; in assay [5], 8%. In assay [4], this compound registered a Formation of 0%.
For `Oc1c(I)cc(/C=N/Oc2ccccc2C(F)(F)F)cc1I`, in that order: 1.71, 100%, 89% and 1%.
As to `O=C(O)c1ccc(O/N=C/c2ccccc2C(F)(F)F)cc1`, in assay [2], the Binding stoichiometry came to 1.31. Besides, the Activity in assay [3] was found to be 84%; in assay [5], 79%. Besides, in assay [4], the Formation is 0%.
`O=C(O)c1ccc(O/N=C/c2cc(I)c(O)c(I)c2)cc1`: the Binding stoichiometry in assay [2] is under 0.5. Besides, the Activity in assay [3] stood at 83%; in assay [5], 91%. Also, the Formation in assay [4] is 1%.
`O=C(O)c1ccc(O/N=C/c2c(Cl)cccc2Cl)cc1` yielded a Binding stoichiometry in assay [2] of 0.81. The Activity in assay [3] was 81%; in assay [5] it was 85%. In assay [4], the Formation stood at 0%.
Regarding `Oc1c(Br)cc(/C=N/Oc2ccccc2C(F)(F)F)cc1Br`, the Binding stoichiometry in assay [2] was 1.86. In addition, the values for the Activity in assay [3] and in assay [5] were 98% and 78%, respectively. In addition, the Formation in assay [4] is 1%.
For `O=C(O)c1cccc(O/N=C/c2cc(I)c(O)c(I)c2)c1`, the Binding stoichiometry in assay [2] is under 0.5. Further, the Activity in assay [3] was found to be 77%; in assay [5], 81%. This compound also showed a Formation in assay [4] of 0%.
Compound `O=C(O)c1ccc(/C=N/Oc2ccccc2C(F)(F)F)cc1` came in with a Binding stoichiometry in assay [2] of 1.38. Moreover, the Activity in assay [3] was 83%; in assay [6], 76%. This compound also registered a Formation in assay [4] of 3%.
In turn, `Oc1c(I)cc(/C=N/Oc2ccccc2)cc1I` displayed a Binding stoichiometry in assay [2] of 0.89. For the same compound, the Activity in assay [3] was found to be 79%; in assay [5], 24%. Further, the Formation in assay [4] was 0%.
As to `O=C(O)c1cccc(O/N=C/c2ccccc2C(F)(F)F)c1`, the Binding stoichiometry in assay [2] is 1. The figures for the Activity in assay [3] and in assay [5] were 88% and 20%, respectively. This compound showed a Formation in assay [4] of 1%.
For the compound `Oc1c(I)cc(/C=N/Oc2cc(Cl)cc(Cl)c2)cc1I`, in assay [2], the Binding stoichiometry was 0.55. In assay [4], the Formation stood at 4%.
`O=C(O)c1cccc(O/N=C/c2cc(F)cc(F)c2)c1` displayed a Binding stoichiometry in assay [2] of under 0.5. In assay [4], this compound gave a Formation of 8%.
The like results for `O=C(O)c1ccccc1O/N=C/c1cc(Br)c(O)c(Br)c1` were, in that order, under 0.5 and 0%.
The compound `O=C(O)c1ccc(/C=N/Oc2cc(Cl)cc(Cl)c2)cc1` displayed a Binding stoichiometry in assay [2] of 0.78. In assay [4], the Formation was determined as 9%.
